Compound activity: PubChem, several laboratories
G6PDH CS = L. mesenteroides G6PDH inhibitors, counter-screen for G6PDH-coupled screening assays, biochemical, Leuconostoc mesenteroides enzyme; glucose-6-phosphate dehydrogenase [Leuconostoc mesenteroides]; Purified L. mesenteroides G6PDH, diaphorase/resazurin coupled fluorescence, 45 min; inhibition, % at 5 µM; hit rate 0.12% among 200,000; AID 1020, 2008
PfGluPho inh = PfG6PD enzyme inhibitors, primary screen, biochemical, fluorescence intensity, uHTS; glucose-6-phosphate dehydrogenase-6-phosphogluconolactonase (Plasmodium falciparum 3D7); PfGluPho enzyme, NADPH resazurin-diaphorase fluorescence; inhibition, % at 20 µM; hit rate 0.78% among 350,000; AID 504690, 2011;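 active = inhibition reaching at least a set limit at 20 µM in the primary screen, cut at about 59% in these data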;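 also: 0% = DMSO wells with substrate and 100% = DMSO wells lacking glucose-6-phosphate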
DTT redox prof = compounds producing H2O2 with reducing agent – biochemical, NIH compound library profiling, artefact control for MLSCN library redox annotation, primary screen. activation, % at 10 µM. hit rate 0.03% among 200,000. AID 878, 2007. DTT-dependent redox cycling H2O2, phenol red/HRP absorbance; 100% = 100 µM peroxide control, 0% = buffer;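 active = activation of at least 50% relative to the plate's high and low controls in the primary single-dose screen; inactive = activation below 50%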;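 also: compound incubated with DTT at 0.8 mM final as the reducing agent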
Diaphorase inh = diaphorase inhibitors and chemical oxidizers, primary screen, counter-screen for diaphorase-coupled primary assays, biochemical, uHTS, resorufin fluorescence; diaphorase resazurin-to-resorufin fluorescence, NADH, 16 min; bacterial (C. kluyveri) enzyme, not human; inhibition, % at 20 µM; hit rate 0.69% among 190,000;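 active = primary screen inhibition at 20 µM above a set limit, cut at about 50% in these data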;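 also: plate controls were DMSO with full reaction for no effect and wells lacking NADH for full effect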
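Assay system: diaphorase enzyme from Clostridium kluyveri; Input: enzyme working solution with 0.14 U/mL diaphorase; Timing: 16 min at room temperature; Technique: resorufin fluorescence, excitation 544 nm, emission 590 nm; Benchmarks: positive control minus NADH, DMSO neutral control.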
Lmaj promast = Leishmania major promastigote growth inhibition, primary screen; Leishmania major promastigotes, resazurin fluorescence viability; inhibition, % at 10 µM; hit rate 9% among 200,000;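 also: promastigotes grown with compound for 44 hours at 28 °C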
Diaphorase act = compounds boosting diaphorase resazurin reduction – biochemical, uHTS, resorufin fluorescence, counter-screen for diaphorase-coupled primary assays, primary screen | Diaphorase/resazurin coupled assay, 16 min; stronger effect = higher value; 1 = vehicle wells, 0 = NADH-free wells | activation factor at 20 µM | hit rate 0.005% among 190,000 | AID 1229, 2008;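 active = diaphorase activity raised at least twofold by the compound at 20 µM; inactive = activation factor below 2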
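Material: purified diaphorase enzyme from Clostridium kluyveri / Medium: HEPES pH 7.4 buffer with MgCl2 and Tween 20 / Schedule: enzyme reaction of 16 min at room temperature / Measured by: resorufin fluorescence, excitation 544 nm, emission 590 nm / Evaluation: rise in resorufin formation, marking diaphorase activation or chemical reduction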
An asterisk follows results filed as active. Only a selection was taken, and hits are over-represented in it overall. Rule as the data show it, unless noted: active = inhibition above about 50%; inactive = the rest.

For Cc1ccc(-c2nc(NC(=O)CSc3cc(C)c4ccccc4n3)ns2)cc1 the results were G6PDH CS 4, PfGluPho inh 1, DTT redox prof 0, Diaphorase inh 66*, Lmaj promast -6 and Diaphorase act 0.3.
Cc1ccc(NC(=O)c2cnccn2)cc1S(=O)(=O)N(C)C was read as G6PDH CS 8, PfGluPho inh 0, DTT redox prof 0, Diaphorase inh 12, Lmaj promast 83* and Diaphorase act 0.9.
For CC(c1ccccc1C(O)c1ccccc1)N(C)C (stereo not given) the results were G6PDH CS 1, PfGluPho inh -1, DTT redox prof -8, Diaphorase inh 5, Lmaj promast -2 and Diaphorase act 0.9.
`CC(C)CC1C(=O)N(Cc2cn(CC3CCCCC3)nn2)CCS(=O)(=O)N1Cc1ccc(-c2cccc(CO)c2)cc1` (stereo not given) gave PfGluPho inh 9.
Screening O=C(/C=C/Nc1ccc([N+](=O)[O-])cc1Br)c1cccc2ccccc12 returned G6PDH CS 8, PfGluPho inh -4, DTT redox prof 2, Diaphorase inh 13, Lmaj promast 75* and Diaphorase act 0.9.
`O=C(CNC(=O)c1cn2ccccc2n1)Nc1ccc(F)c(F)c1` gave PfGluPho inh 12.
For COc1ccc(CC(=O)NNC2=Nc3cccc4cccc2c34)cc1OC the results were PfGluPho inh 4.
`O=C(COC(=O)c1ccncc1)Nc1cccc2ccccc12` gave PfGluPho inh -13.
Screening Cc1cc(OCC(O)CN2CCN(C)CC2)ccc1C(C)C (stereo not given) returned G6PDH CS -1, PfGluPho inh 7, DTT redox prof 1, Diaphorase inh 13, Lmaj promast 90* and Diaphorase act 0.9.
COc1ccc(C(=O)Nc2ccc(S(=O)(=O)N3CCc4ccccc43)cc2)cc1 was read as PfGluPho inh 16, DTT redox prof 1 and Lmaj promast 54*.
For COc1ccc2c(=O)c3c(=O)n(-c4ccccc4)c(-c4ccc(C)cc4)nc3oc2c1 the results were PfGluPho inh 12.
Screening NS(=O)(=O)c1ccc(CCNC(=O)c2ccc([N+](=O)[O-])s2)cc1 returned PfGluPho inh 15.
`O=c1cc(CN2CCC(Cc3ccccc3)CC2)nc2sccn12` gave G6PDH CS 4, PfGluPho inh -3, DTT redox prof 0, Diaphorase inh 1, Lmaj promast 88* and Diaphorase act 1.
COc1ccccc1CCNC(=O)C(=O)c1cn(CC(=O)N2CCOCC2)c2ccccc12 was read as PfGluPho inh -4.
S=C1SCN(Cc2ccco2)CN1Cc1ccco1 was read as PfGluPho inh 10.
`CC1C(=O)N2CCCc3cc(S(=O)(=O)N4CCN(c5cccc(Cl)c5)CC4)cc1c32` (stereo not given) gave PfGluPho inh 0.
